In the library only some 3.4% were active in any assay of this set; here they are far more common.
IMP-1 inh: IMP-1 metallo-beta-lactamase inhibitors, primary screen, biochemical, epi-absorbance readout, Pseudomonas aeruginosa enzyme; metallo-beta-lactamase IMP-1 (Pseudomonas aeruginosa); purified IMP-1, nitrocefin hydrolysis, epi-absorbance fluorescence; inhibition, % at 5.6 µM; actives 0.45% (n = 290,000); AID 1556, 2009;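 active means inhibition above the mean plus 3 SD of all compounds in the same screening run, cut at about 4.5% in these data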;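 further: 0% = IMP-1 with DMSO and 100% = DMSO wells lacking enzyme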
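System: Purified recombinant IMP-1 metallo-beta-lactamase enzyme | Measured by: Fluorescence quenching readout, ex 480/em 530 nm | Replication: Singlicate | Incubation: 15 min preincubation plus 25 min reaction at 25 °C | Evaluation: Percent inhibition from optical density relative to buffer-blank wells | Benchmarks: DMSO with and without IMP-1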
MEKK3 PB1 HTS: modulators of MEKK3-MEK5 PB1 binding, primary screen, biochemical, wildtype MEKK3, multiplex bead flow cytometry, Alexa488-MEK5; actives 1.4% (n = 290,000); bead-based flow cytometry, Alexa488-MEK5 binding to MEKK3; actives lie on both sides; 0 = blocked by unlabeled MEK5, 100 = vehicle; binding response (% of control), % at 10 µM;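 active means binding response more than 3 SD above or below the average of its plate-row segment, actives on both sides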;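 further: Alexa488 bead fluorescence after subtracting the streptavidin-only scavenger bead signal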
Target sequence (Q99759 whole entry, looked up): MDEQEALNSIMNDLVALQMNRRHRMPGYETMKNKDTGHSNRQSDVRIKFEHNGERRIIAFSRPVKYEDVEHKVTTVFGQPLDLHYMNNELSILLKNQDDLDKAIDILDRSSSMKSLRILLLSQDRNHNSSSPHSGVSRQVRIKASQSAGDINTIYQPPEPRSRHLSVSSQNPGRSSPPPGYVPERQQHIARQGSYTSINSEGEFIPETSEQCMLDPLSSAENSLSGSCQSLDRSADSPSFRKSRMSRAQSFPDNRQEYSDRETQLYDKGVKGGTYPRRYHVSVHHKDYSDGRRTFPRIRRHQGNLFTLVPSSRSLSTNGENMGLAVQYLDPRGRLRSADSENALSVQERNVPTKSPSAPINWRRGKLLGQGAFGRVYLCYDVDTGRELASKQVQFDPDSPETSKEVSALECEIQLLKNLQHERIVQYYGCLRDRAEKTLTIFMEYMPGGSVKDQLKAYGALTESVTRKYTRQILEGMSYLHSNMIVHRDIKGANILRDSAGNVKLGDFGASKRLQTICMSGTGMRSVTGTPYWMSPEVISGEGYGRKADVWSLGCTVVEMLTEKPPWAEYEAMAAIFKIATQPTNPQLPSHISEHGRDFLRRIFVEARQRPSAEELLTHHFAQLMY
VIM-2 inh: VIM-2 metallo-beta-lactamase inhibitors, primary screen, biochemical, epi-absorbance readout, Pseudomonas aeruginosa enzyme; actives 0.89% (n = 290,000); inhibition, % at 5.6 µM; AID 1527, 2009; purified VIM-2, nitrocefin hydrolysis, epi-absorbance fluorescence;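 active means inhibition above the mean of all tested compounds plus 3 SD, cutoff set per screening run, cut at about 7.5% in these data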;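 further: red hydrolysis product quenches plate fluorescence so inhibitors raise well fluorescence; 0% = enzyme with DMSO and 100% = DMSO without enzyme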
MEKK2 mut-MEK5: MEK5 binding signal on mutant MEKK2 PB1, primary screen, biochemical, multiplex bead flow cytometry, Alexa488-MEK5. AID 1530, 2009. actives 0.35% (n = 290,000). percent response, % at 10 µM. Alexa488-MEK5 binding to MEKK2 mutant; in the data active means percent response above about 24%, passing the limit was not always enough
MEKK2wt PB1 HTS: modulators of MEK5 binding to wildtype MEKK2, primary screen, biochemical, multiplex bead flow cytometry, Alexa488-MEK5; actives 1.1% (n = 290,000); Alexa488-MEK5 binding to MEKK2 WT; actives lie on both sides; binding response (% of control), % at 10 µM; Mitogen-activated protein kinase kinase kinase 2 (Homo sapiens), Q9Y2U5; in the data active means binding response below about 67% or above about 130%
MEKK2wt confirm: modulators of MEK5 binding to wildtype MEKK2, confirmation, biochemical, single concentration, multiplex bead flow cytometry; actives 2.4% (n = 5,900); shares compounds with MEKK3 PB1 HTS; AID 1892, 2009; binding response (% of control), % at 10 µM; Alexa488-MEK5 binding to MEKK2 WT; actives lie on both sides; in the data active means binding response below about 16% or above about 210%; inactive means in between
MEKK2mut confirm: mutant MEKK2 PB1-MEK5 binding signal retest – biochemical, single concentration, multiplex bead flow cytometry, confirmation. shares compounds with MEKK3 PB1 HTS. Alexa488-MEK5 binding to MEKK2 mutant. percent response, % at 10 µM. actives 2% (n = 5,900); in the data active means percent response mostly above about 71%, no sharp cut-off; inactive means mostly below about 38%;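 further: higher means compound restores mutant binding toward wildtype level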
MEKK3 confirm: MEKK3 wild-type PB1 binding to MEK5, inhibitors, confirmation, biochemical, bead multiplex flow cytometry, single concentration, wildtype | shares compounds with MEKK3 PB1 HTS | Alexa488-MEK5 binding to MEKK3; hits give low values | binding response (% of control), % at 10 µM | actives 1.8% (n = 5,900) | AID 1894, 2009;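 active means binding response below 72% of control, or above a set upper limit, though filed actives all read lower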;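 further: 100% = DMSO only wells and 0% = binding blocked by excess unlabeled MEK5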
An asterisk follows results filed as active; [ ] = another dose, or the depositor's remark.

How did Cc1cc(=O)oc2c3c(cc(OCC(=O)N4CCC(C(=O)O)CC4)c12)OC(C)(C)CC3 do in these assays?
IMP-1 inh: -4.0; MEKK3 PB1 HTS: 105.0; VIM-2 inh: -0.5; MEKK2 mut-MEK5: 1.0; MEKK2wt PB1 HTS: 103.0

What do the screens show for `COc1ccc(NC(=O)c2nc[nH]c2C(=O)N[C@@H](C)C(=O)OC(C)(C)C)cc1`?
MEKK3 PB1 HTS: 82.0*[inhibitor]; MEKK2 mut-MEK5: -7.0; MEKK2wt PB1 HTS: 101.0; MEKK2wt confirm: 88.0; MEKK2mut confirm: -9.0; MEKK3 confirm: 89.0

How did CCOC(=O)C(C(=O)Nc1cccc(C)c1)C1CCCCC1 (configuration not stated) do in these assays?
IMP-1 inh: -3.3; MEKK3 PB1 HTS: 99.0; VIM-2 inh: 0.2; MEKK2 mut-MEK5: -34.0; MEKK2wt PB1 HTS: -4.0*[inhibitor]; MEKK2wt confirm: 103.0; MEKK2mut confirm: 2.0; MEKK3 confirm: 109.0

Results for Cn1c(=O)cc(OCCCC(=O)N2CCCCC2)c2ccccc21 ?
IMP-1 inh: -7.8; MEKK3 PB1 HTS: 100.0; VIM-2 inh: -1.0; MEKK2 mut-MEK5: 3.0; MEKK2wt PB1 HTS: 105.0

Results for O=C(N/N=C/C=C/c1ccccc1[N+](=O)[O-])c1cc(-c2cccnc2)nc2ccccc12 ?
IMP-1 inh: -3.8; MEKK3 PB1 HTS: 65.0*[inhibitor]; VIM-2 inh: -4.2; MEKK2 mut-MEK5: -2.0; MEKK2wt PB1 HTS: 90.0; MEKK2wt confirm: 103.0; MEKK2mut confirm: 3.0; MEKK3 confirm: 106.0

Results for COc1ccc(/C=N/NC(=O)c2nc(-c3ccccc3)n(-c3ccccc3)n2)cc1OC ?
IMP-1 inh: -4.3; MEKK3 PB1 HTS: 151.0*; VIM-2 inh: -3.8; MEKK2 mut-MEK5: 1.0; MEKK2wt PB1 HTS: 108.0; MEKK2wt confirm: 102.0; MEKK2mut confirm: 4.0; MEKK3 confirm: 105.0

What do the screens show for `Cn1c(=O)oc2cc(S(=O)(=O)N3CCN(c4ccccc4)CC3)ccc21`?
IMP-1 inh: -3.6; MEKK3 PB1 HTS: 103.0; VIM-2 inh: -1.8; MEKK2 mut-MEK5: 3.0; MEKK2wt PB1 HTS: 108.0

What do the screens show for `CCCCN(C)CCNC(=S)Nc1ccc2nc(N3CCN(CC)CC3)cc(C)c2c1`?
IMP-1 inh: -3.6; MEKK3 PB1 HTS: 109.0; VIM-2 inh: 2.9; MEKK2 mut-MEK5: 17.0; MEKK2wt PB1 HTS: 134.0*; MEKK2wt confirm: 121.0; MEKK2mut confirm: 14.0; MEKK3 confirm: 106.0

What do the screens show for `COc1ccc(/C=N/NC(=O)Cn2cnc3c2c(=O)n(C)c(=O)n3C)c(OC)c1OC`?
IMP-1 inh: -2.9; MEKK3 PB1 HTS: 71.0*[inhibitor]; VIM-2 inh: -3.6; MEKK2 mut-MEK5: -33.0; MEKK2wt PB1 HTS: 67.0; MEKK2wt confirm: 98.0; MEKK2mut confirm: 1.0; MEKK3 confirm: 103.0

Results for Cc1nn(C)c(Cl)c1CN1CCCC(C(=O)Nc2ccc(-c3cscn3)cc2)C1 (configuration not stated) ?
IMP-1 inh: -2.4; MEKK3 PB1 HTS: 92.0; VIM-2 inh: -1.4; MEKK2 mut-MEK5: -5.0; MEKK2wt PB1 HTS: 106.0

What do the screens show for `CC(C)OC(=O)c1ccc(OC(=O)c2cccnc2)cc1`?
IMP-1 inh: -0.9; MEKK3 PB1 HTS: 105.0; VIM-2 inh: 0.1; MEKK2 mut-MEK5: 6.0; MEKK2wt PB1 HTS: 104.0

What do the screens show for `CC(=O)Nc1ccc2nc(-c3ccc(Br)o3)[nH]c2c1`?
IMP-1 inh: -1.0; MEKK3 PB1 HTS: 66.0*[inhibitor]; VIM-2 inh: -1.8; MEKK2 mut-MEK5: -3.0; MEKK2wt PB1 HTS: 63.0*[inhibitor]; MEKK2wt confirm: 104.0; MEKK2mut confirm: 9.0; MEKK3 confirm: 104.0

Results for CCCCCCCCCCCCCCCC[n+]1ccc(/C=N/O)cc1 ?
IMP-1 inh: -6.1; MEKK3 PB1 HTS: 127.0; VIM-2 inh: -5.4; MEKK2 mut-MEK5: 45.0; MEKK2wt PB1 HTS: 150.0*; MEKK2wt confirm: 257.0*; MEKK2mut confirm: 181.0*; MEKK3 confirm: 112.0

What do the screens show for `CCC(C)c1ccccc1NC(=O)COC(=O)c1ccc(N2CCCC2)c([N+](=O)[O-])c1` (configuration not stated)?
IMP-1 inh: -1.7; MEKK3 PB1 HTS: 132.0*; VIM-2 inh: -1.2; MEKK2 mut-MEK5: 0.0; MEKK2wt PB1 HTS: 100.0; MEKK2wt confirm: 104.0; MEKK2mut confirm: 1.0; MEKK3 confirm: 106.0

How did Cc1ccc(C(=O)NCC(=O)OC(C)C(=O)Nc2ccc(N(C)C)cc2)s1 (configuration not stated) do in these assays?
IMP-1 inh: 1.6; MEKK3 PB1 HTS: 49.0*[inhibitor]; VIM-2 inh: -1.8; MEKK2 mut-MEK5: -15.0; MEKK2wt PB1 HTS: 50.0; MEKK2wt confirm: 113.0; MEKK2mut confirm: 10.0; MEKK3 confirm: 108.0

How did Cc1nn(-c2ccccc2)c(N)c1C(c1ccc(C(C)C)cc1)c1c(C)nn(-c2ccccc2)c1N do in these assays?
IMP-1 inh: -1.1; MEKK3 PB1 HTS: 146.0*; VIM-2 inh: 0.6; MEKK2 mut-MEK5: 0.0; MEKK2wt PB1 HTS: 106.0; MEKK2wt confirm: 96.0; MEKK2mut confirm: 0.0; MEKK3 confirm: 97.0

Results for CC(C)CCN1CCN(Cc2nc(-c3ccccc3)cs2)CC1CCO (configuration not stated) ?
IMP-1 inh: -0.8; MEKK3 PB1 HTS: 101.0; VIM-2 inh: -0.2; MEKK2 mut-MEK5: 3.0; MEKK2wt PB1 HTS: 110.0

Results for C#CCN1C(=O)C(O)(CC(=O)c2cccc(OC)c2)c2ccccc21 (configuration not stated) ?
IMP-1 inh: -1.5; MEKK3 PB1 HTS: 1.0*[inhibitor]; VIM-2 inh: -2.5; MEKK2 mut-MEK5: -18.0; MEKK2wt PB1 HTS: 1.0*[inhibitor]; MEKK2wt confirm: 108.0; MEKK2mut confirm: 6.0; MEKK3 confirm: 103.0

Results for CCOC(=O)C1CCCN(C(=O)c2cccc3ccccc23)C1 (configuration not stated) ?
IMP-1 inh: -1.8; MEKK3 PB1 HTS: 102.0; VIM-2 inh: -3.2; MEKK2 mut-MEK5: -1.0; MEKK2wt PB1 HTS: 101.0

What do the screens show for `CC(C)N(C1=N/C(=C\c2ccco2)C(=O)N1c1ccccc1)C(C)C`?
IMP-1 inh: -5.3; MEKK3 PB1 HTS: 98.0; VIM-2 inh: 0.0; MEKK2 mut-MEK5: -3.0; MEKK2wt PB1 HTS: 101.0

Source: PubChem BioAssay (several laboratories)
